Experimental data taken from ChEMBL document CHEMBL1124769, “Retinobenzoic acids. 5. Retinoidal activities of compounds having a trimethylsilyl or trimethylgermyl group(s) in human promyelocytic leukemia cells HL-60” (1990).

Key:
[1] = tested on: HL-60; experiment: Ability to induce differentiation of human promyelocytic leukemia cell line HL-60 to mature granulocytes.; format: functional; conditions: for EC50: read-out: ED50 (the source's name)
Method in brief: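 HL-60 cells in RPMI1640 with 5% FCS, penicillin G and streptomycin, at 37 °C in 5% CO2. Seeded at ~8 × 10^4 cells/mL and exposed 4 days to compound from a 0.2 mM ethanol stock (final ethanol <0.5%, ethanol-only controls). Read by Wright-Giemsa differential counts and NBT reduction (0.2% NBT plus TPA, 20 min, 37 °C), ≥200 cells each. ED50 from NBT data (van der Waerden method).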

[2] = tested on: HL-60; experiment: Relative activity against human promyelocytic leukemia HL-60 cells.; format: functional
Method in brief: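 Relative activity was computed as ED50 of retinoic acid ÷ ED50 of test compound × 100. Both ED50s came from concurrent 4-day HL-60 NBT-reduction differentiation assays spanning 5 orders of magnitude in concentration, each run at least twice. Values are representative ones or means.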

Row | Molecule | EC50 [1] | Relative activity [2] | ED50 [1]
1 | C[Si](C)(C)c1cc(C(=O)/C=C/c2ccc(C(=O)O)cc2)cc([Si](C)(C)C)c1 | 0.14 nM | 860 | 
2 | C[Si](C)(C)c1cc(C(=O)Nc2ccc(C(=O)O)cc2)cc([Si](C)(C)C)c1 [AMSILAROTENE] | 9.2 nM | 52.7 | 
3 | CC1(C)CCC(C)(C)c2cc(NC(=O)c3ccc(C(=O)O)cc3)ccc21 [TAMIBAROTENE] | 0.79 nM |  | 
4 | CC(C)(C)c1cc(NC(=O)c2ccc(C(=O)O)cc2)cc(C(C)(C)C)c1 | 36 nM | 15 | 
5 | CC(C)(C)c1ccc(C(=O)/C=C/c2ccc(C(=O)O)cc2)cc1 |  | 3.9 | 
6 | 4-[3-Oxo-3-(3-trimethylgermanyl-phenyl)-propenyl]-benzoic acid (Ch60G) |  | 4.5 | 40 nM
7 | CC1=C(/C=C/C(C)=C/C=C/C(C)=C/C(=O)O)C(C)(C)CCC1 [TRETINOIN] | 2.4 nM | 100 | 
8 | CC(C)(C)c1cccc(NC(=O)c2ccc(C(=O)O)cc2)c1 | 700 nM | 0.32 | 
9 | N-(3,5-Bis-trimethylgermanyl-phenyl)-terephthalamic acid (Am55G) |  | 15 | 42 nM
10 | CC(C)(C)c1cc(C(=O)/C=C/c2ccc(C(=O)O)cc2)cc(C(C)(C)C)c1 |  | 640 | 
11 | C[Si](C)(C)c1cccc(C(=O)/C=C/c2ccc(C(=O)O)cc2)c1 | 44 nM | 1.8 | 
12 | C[Si](C)(C)c1cc(NC(=O)c2ccc(C(=O)O)cc2)cc([Si](C)(C)C)c1 | 30 nM | 13 | 
13 | CC(C)(C)c1cccc(C(=O)/C=C/c2ccc(C(=O)O)cc2)c1 | 160 nM | 0.81 | 
14 | CCc1ccc(C(=O)/C=C/c2ccc(C(=O)O)cc2)cc1CC | 170 nM |  | 
15 | C[Si](C)(C)c1cccc(NC(=O)c2ccc(C(=O)O)cc2)c1 | 85 nM | 2.4 | 
16 | C[Si](C)(C)c1cccc(/C=C/c2ccc(C(=O)O)cc2)c1 | 1 nM | 85 | 
17 | CC(C)c1cccc(NC(=O)c2ccc(C(=O)O)cc2)c1 | 680 nM |  | 
18 | CC(C)(C)c1cccc(/C=C/c2ccc(C(=O)O)cc2)c1 |  | 13 | 
19 | 4-[3-(2,5-Bis-trimethylgermanyl-phenyl)-3-oxo-propenyl]-benzoic acid (Ch55G) |  | 1000 | 0.21 nM
20 | CC(C)(C)c1cc(C(=O)Nc2ccc(C(=O)O)cc2)cc(C(C)(C)C)c1 | 48 nM | 5.6 | 
